KCNQ1 act: potentiates or activates the human KCNQ1 potassium channel. P51787. CHO-K1 KCNQ1, thallium flux FluxOR fluorescence; active compounds read high. B-score at 10 µM. 310,000 compounds, 0.35% hits;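 active means fluorescence ratio B-score, a plate-corrected score, at least three library SD, with initial intensity B-score within 5 SD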
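Assay system: CHO-K1 cells stably expressing KCNQ1. Medium: assay buffer for compound exposure, DMSO matched across wells. Timing: 37 °C overnight plating, 90-min dark dye load, 20-min compound pretreatment. Signal: kinetic FluxOR fluorescence, 10 s baseline plus 110 s post-stimulus.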
KCNK9 block: human KCNK9 channel inhibition | HEK293 KCNK9, FluxOR thallium flux fluorescence; active compounds read low | 310,000 compounds, 1.2% hits | Q9NPC2 | AID 488922 | B-score at 10 µM;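 active means ratio B-score over 3 SD below the library mean, with starting fluorescence within 5 SD of its mean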;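 further: negative B-score means less thallium flux so channel inhibition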
Target sequence (Q9NPC2 whole entry, looked up): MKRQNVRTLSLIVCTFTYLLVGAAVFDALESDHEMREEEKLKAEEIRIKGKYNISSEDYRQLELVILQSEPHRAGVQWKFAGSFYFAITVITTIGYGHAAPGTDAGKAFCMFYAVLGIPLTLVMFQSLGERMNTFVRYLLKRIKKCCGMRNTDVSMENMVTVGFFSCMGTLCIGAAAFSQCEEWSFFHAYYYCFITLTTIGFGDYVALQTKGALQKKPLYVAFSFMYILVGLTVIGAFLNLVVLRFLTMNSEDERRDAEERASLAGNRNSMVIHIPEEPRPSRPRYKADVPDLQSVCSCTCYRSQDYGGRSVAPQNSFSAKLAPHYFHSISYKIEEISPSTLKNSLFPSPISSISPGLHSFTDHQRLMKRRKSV
Kir21 block: inhibitors of mouse Kir2.1 inward-rectifier potassium channel; B-score at 10 µM; P35561; 310,000 compounds, 0.85% hits; HEK293-Kir2.1, FluxOR thallium flux fluorescence; active compounds read low;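 active means fluorescence ratio B-score at or below minus 3 SD of library scores, with starting-brightness B-score within 2 SD, cut at about -4.2 in these data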;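 further: channel flux triggered by added potassium and thallium sulfate stimulus; B-score of peak minus minimum fluorescence over baseline after thallium stimulus; more negative B-score means stronger Kir2.1 block with less thallium influx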
hERG rescue: shields human hERG channel from block by proarrhythmic agents; CHO-hERG, FluxOR thallium flux, dofetilide IC70 present; activation (rescue from dofetilide block), less the hit threshold, % at 10 µM; AID 1511; 310,000 compounds, 0.51% hits;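 active means activation above the mean of controls blocked by dofetilide plus 5 SD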;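 further: thallium influx through hERG after potassium depolarization seen as dye fluorescence rise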
KCNQ1 inh: human KCNQ1 channel inhibition; P51787; CHO-K1 KCNQ1, FluxOR thallium flux fluorescence; active compounds read high; B-score at 10 µM; 310,000 compounds, 1.3% hits;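 active means compounds whose thallium flux B-score, printed positive for inhibition, exceeds three library SD while starting fluorescence stays within three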;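 further: channel opened by potassium depolarization with thallium stimulus after 20 min compound exposure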
KCNK3 block: human KCNK3 channel inhibition, primary screen | CHO-KCNK3 thallium flux, FluxOR fluorescence; active compounds read low | B-score at 10 µM | 340,000 compounds, 0.84% hits;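 active means B-score under library mean minus 4 SD, starting fluorescence ratio at most library mean plus 5 SD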;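 further: more negative B-score means stronger inhibition of thallium flux through KCNK3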
The depositor's hits bear a star; i = inactive; . = not tested or not shown. Rows were chosen to be rich in hits. Some 3.8% of all compounds tested hit in one or more screens of this group.

SMILES	KCNQ1 act	KCNK9 block	Kir21 block	hERG rescue	KCNQ1 inh	KCNK3 block
C=CC[N+]1(C)C2CCC1CC(O)C2 (configuration not stated)	i	i	0.75	6.2*	i	i
Cn1c(O)c(N=Nc2cccc(S(=O)(=O)N3CCOCC3)c2)c(=O)n(C)c1=O	i	i	-0.03	-1.3	i	i
CNc1ccc2oc(C[C@H]3O[C@@]4(CC[C@H]3C)O[C@H]([C@H](C)C(=O)c3ccc[nH]3)[C@H](C)C[C@H]4C)nc2c1C(=O)O	38*	i	0	-4.7	i	i
COc1ccc(NP(=O)(Oc2ccc(Cl)cc2)Oc2ccc(Cl)cc2)cc1OC	i	-7.05*	0.75	-10.6	i	i
CCOc1ccc(N2C(=O)NC(=O)/C(=C/c3cnc(SC)nc3)C2=O)cc1	i	i	0	-6.5	i	i
COC(=O)C1=C(c2ccccc2)C[C@@H]2CC[C@H]1N2C	.	.	.	.	.	i
COc1ccc(CCNCc2ccccc2)cc1	i	i	-2.94	-8.9	i	i
O=C(CN1C(=O)CN=C(c2ccccc2Cl)c2cc(Cl)ccc21)NCc1ccco1	i	i	-0.75	-2.2	i	i
CN1CCN(CCOC2c3ccccc3CSc3ccc(Cl)cc32)CC1 (configuration not stated)	i	i	-4.75*	-5.7	i	i
O=C1NC(=O)C(=Cc2ccc(-c3ccc(F)cc3O)o2)C(=O)N1	i	i	0.6	-12.3	i	i
CN1C(=O)c2ccccc2NC(=O)[C@]12O[C@@H]2c1ccccc1	i	i	-0.45	-3.0	i	i
Cc1cccc(OP(=O)(Nc2ccc(F)cc2)Oc2cccc(C)c2)c1	i	i	1.73	-29.8	8*	i
Cc1ccc(OP(=O)(Nc2cccc(C)c2)Oc2ccc(C)cc2)cc1	i	i	0.21	-3.5	6*	i
CCCCCCC(C)(C)c1ccc([C@@H]2C[C@H](O)CC[C@H]2CCCO)c(O)c1	.	.	.	.	.	-10.8*
COc1ccc(CCNCc2c(OC)ccc3ccccc23)cc1	i	i	-10.9*	-14.2	i	i
CN1CCN(c2ccc([N+](=O)[O-])c3no[n+]([O-])c23)CC1	i	i	-6.62	-36.3	10*	i
COc1ccccc1CN1CCCC(C(=O)c2ccccc2OC)C1 (configuration not stated)	i	i	-0.91	-5.5	i	i
O=C1NC(=O)C(Cc2cccs2)C(=O)N1	i	i	-0.8	-10.4	i	i
COc1ccc(-c2cc(-c3ccccc3)[n+](C)c(-c3ccccc3)c2)cc1	i	i	-2.49	-28.4	12*	i
COC(=O)C1=C(c2ccc(F)cc2OCc2ccccc2)C[C@@H]2CC[C@H]1N2C(=O)N1CCC(O)CC1	.	.	.	.	.	i
COc1ccc(OC)c(N2C(=O)/C(=C/c3ccco3)C(=O)NC2=S)c1	i	i	1.87	8.4*	i	.
C=C1C(=O)O[C@@H]2C[C@@H](C)[C@@H]3C=CC(=O)[C@@]3(C)[C@@H](OC(=O)CC(=O)O[C@H]3[C@@H]4C(=C)C(=O)O[C@@H]4C[C@@H](C)[C@@H]4C=CC(=O)[C@]43C)[C@H]12	i	i	-4.65*	-16.6	i	i
C[C@]1(O)CC[C@H]2[C@@H]3CCC4=CC(=O)CC[C@]4(C)[C@@]3(F)[C@@H](O)C[C@@]21C	.	.	.	.	.	-9.75*
COc1ccc(N2C(=O)NC(=O)C(CCc3ccncc3)(CCc3ccncc3)C2=O)cc1	i	i	0.63	4.6*	i	i
CN(C)c1ccc(/C=C/[N+](=O)[O-])cc1	i	i	-6.27*	-17.2	12*	i
SMILES	KCNQ1 act	KCNK9 block	Kir21 block	hERG rescue	KCNQ1 inh	KCNK3 block
Fc1ccccc1CCNCc1cccc2ccccc12	i	i	-11.8*	-8.7	i	i
O=P(Nc1ccccc1)(Oc1ccccc1)Oc1ccccc1	i	i	1.09	-11.2	i	i
Clc1ccc2c(c1)C(OC1CN3CCC1CC3)c1ccccc1CS2 (configuration not stated)	i	i	-5.86*	-15.4	i	i
CCOc1ccccc1OCC(=O)Nc1ccc(Cl)cc1C(=O)c1ccccc1	i	i	-1.93	-5.7	6*	i
O=C1NC(=O)C2C1C1(Cl)C(Cl)=C(Cl)C2(Cl)C1(Cl)Cl (configuration not stated)	.	.	.	.	.	i
C[n+]1c(-c2ccccc2)cc(CCCCc2cc(-c3ccccc3)[n+](C)c(-c3ccccc3)c2)cc1-c1ccccc1	i	i	-0.16	-20.6	7*	i
C1CCC2S[C@H]3CCCCC3NC2C1 (some centres not stated)	i	i	0.29	5.3*	i	i
NP(=O)(OCC(F)(F)F)Oc1ccccc1 (configuration not stated)	i	i	-0.01	-2.3	i	i
C/C(=N\N1CCN(C)CC1)c1c(O)[nH]c(=O)[nH]c1=O	i	i	0.49	-7.2	i	i
CCCCn1c(=O)c(C(=O)NCc2ccccc2)c(O)c2ccccc21	i	i	-1.19	-1.6	8*	i
O=C(c1ccc(-c2ccccc2)cc1)C1CCCN(Cc2ccn[nH]2)C1 (configuration not stated)	8*	i	-1.82	-8.9	i	i
O=[N+]([O-])c1ccc(Cl)cc1	.	.	.	.	.	i
CC1(C)C[C@H]2C=C(C=O)[C@]3(C=O)C[C@]3(C)[C@H]2C1	21*	i	-8.19*	-20.6	i	i
CCOc1ccc(-n2c(O)c(/C=C3\C=Nc4ccccc43)c(=O)[nH]c2=O)cc1	i	i	-0.54	-4.6	9*	i
CC(C)CCNC(=O)c1cc(C(=O)c2cc(F)ccc2O)cn(CCC(C)C)c1=O	i	i	-1.22	-5.5	i	i
CCOc1ccc(-n2c(-c3ccoc3)nc3ccccc3c2=O)cc1	i	i	0.05	-12.8	i	i
CN1CSC(=S)N(C)C1	i	i	0.11	-28.7	13*	i
CCCOC(=O)c1ccc(-[n+]2c(-c3ccccc3)cc(-c3ccccc3)cc2-c2ccccc2)cc1	i	-7.7*	-11.4*	-36.4	12*	i
C[C@]12CCC3C(CC[C@H]4C[C@H](OC(=O)c5cccnc5)CC[C@]34C)C1CCC2=O (some centres not stated)	.	.	.	.	.	i
COc1cccc(OP(=O)(Nc2ccccc2)Oc2cccc(OC)c2)c1	i	i	-1.25	-4.6	i	-9.14*
